Laboratory results reported in ChEMBL document CHEMBL4842314, “Synthesis and SAR evaluation of coumarin derivatives as potent cannabinoid receptor agonists” (Eur J Med Chem, 2021).

How the values were obtained:
Cannabinoid receptor 2 [1] = target: T1, Cannabinoid receptor 2 (Homo sapiens, UniProt P34972); test: Displacement of [3H]-CP55940 from human recombinant CB2 receptor expressed in CHO-K1 cell membrane at 1 uM measured after 3 hrs by scintillation spectrometry; type: cell membranes
Cannabinoid receptor 1 [2] = target: T2, Cannabinoid receptor 1 (Homo sapiens, UniProt P21554); test: Displacement of [3H]-CP55940 from human recombinant CB1 receptor expressed in CHO-K1 cell membrane measured after 3 hrs by scintillation spectrometry; type: cell membranes
T2 sequence (P21554 whole entry): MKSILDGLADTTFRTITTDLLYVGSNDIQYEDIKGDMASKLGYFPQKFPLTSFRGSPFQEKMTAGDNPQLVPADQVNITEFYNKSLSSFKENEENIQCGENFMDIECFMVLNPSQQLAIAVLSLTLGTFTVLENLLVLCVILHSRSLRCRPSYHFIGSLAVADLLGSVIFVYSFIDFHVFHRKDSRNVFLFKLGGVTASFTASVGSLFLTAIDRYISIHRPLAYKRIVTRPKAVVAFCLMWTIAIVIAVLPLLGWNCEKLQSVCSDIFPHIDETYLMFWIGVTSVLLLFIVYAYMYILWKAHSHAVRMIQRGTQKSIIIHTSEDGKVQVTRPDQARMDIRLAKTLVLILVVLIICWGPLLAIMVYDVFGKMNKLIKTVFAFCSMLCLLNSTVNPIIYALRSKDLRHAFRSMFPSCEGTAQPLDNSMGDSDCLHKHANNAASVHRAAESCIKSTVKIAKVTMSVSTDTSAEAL

Cannabinoid receptor 2 [3] = target: T1, Cannabinoid receptor 2; test: Agonist activity at human recombinant CB2 receptor expressed in CHO-K1 cell membrane assessed as increase in GTPgammaS binding at 1 uM pretreated for 30 mins followed by [35S]GTPgammaS addition for 90 mins by [35S]GTP-gammaS binding assay relative to CP55940; type: functional, cell membranes; settings: filed as agonist, time 120.0 min
How it was run: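 Membranes (5 μg) from PathHunter CHOK1 cells stably expressing hCB1 or hCB2 pre-incubated 30 min at room temperature with test ligand at 1 μM final, 1 μM GDP and 5 μg saponin in Tris-HCl pH 7.4, MgCl2, NaCl, EDTA, BSA, DTT. [35S]GTPγS (0.3 nM final) was then added for 90 min at 25 °C. Filtration on GF/B. Emax given relative to CP55,940 (100%), two experiments in duplicate.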

Cannabinoid receptor 1 [4] = target: T2, Cannabinoid receptor 1; test: Displacement of [3H]-CP55940 from human recombinant CB1 receptor expressed in CHO-K1 cell membrane at 1 uM measured after 3 hrs by scintillation spectrometry; type: cell membranes
Cannabinoid receptor 2 [5] = target: T1, Cannabinoid receptor 2; test: Displacement of [3H]-CP55940 from human recombinant CB2 receptor expressed in CHO-K1 cell membrane measured after 3 hrs by scintillation spectrometry; type: cell membranes

T1 sequence (P34972 whole entry): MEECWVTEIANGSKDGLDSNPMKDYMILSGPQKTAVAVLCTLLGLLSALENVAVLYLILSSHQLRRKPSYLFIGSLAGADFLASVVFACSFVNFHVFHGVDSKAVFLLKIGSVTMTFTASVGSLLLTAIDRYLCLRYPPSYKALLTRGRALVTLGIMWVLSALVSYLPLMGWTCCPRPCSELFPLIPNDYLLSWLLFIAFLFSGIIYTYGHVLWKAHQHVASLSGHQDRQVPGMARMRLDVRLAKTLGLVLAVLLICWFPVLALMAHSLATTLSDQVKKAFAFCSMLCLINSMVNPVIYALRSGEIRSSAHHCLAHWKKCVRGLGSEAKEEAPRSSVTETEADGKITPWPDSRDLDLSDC

| SMILES | inhibition (Cannabinoid receptor 2 [1]; filed as agonist) [%] | Ki (Cannabinoid receptor 1 [2]; read-out: pKi (converted)) [µM] | Emax (Cannabinoid receptor 2 [3]) [%] | inhibition (Cannabinoid receptor 1 [4]) [%] | Ki (Cannabinoid receptor 2 [5]; read-out: Ki) [µM] | inhibition (Cannabinoid receptor 2 [1]) [%] | Ki (Cannabinoid receptor 2 [5]; read-out: pKi (converted)) [µM] | Ki (Cannabinoid receptor 1 [2]; read-out: Ki) [µM] | inhibition (Cannabinoid receptor 1 [4]; filed as agonist) [%] |
| --- | --- | --- | --- | --- | --- | --- | --- | --- | --- |
| CCCCC1(c2cc(O)c3cc(CC)c(=O)oc3c2)CCCC1 | > 50 | > 1 | 87 | 34 | 0.0606 |  |  |  |  |
| CCCCc1cc2c(OC)cc(C3(CCCC)CCCCC3)cc2oc1=O |  | > 1 |  |  |  | 2 | > 1 |  |  |
| CCCCC1(c2cc(OC)c3cc(CCC)c(=O)oc3c2)CCCC1 |  | > 1 |  | 32 |  | 38 | > 1 |  |  |
| CCCCC1(c2cc(OC)c3cc(Cc4cccnc4)c(=O)oc3c2)CCCCC1 |  | > 1 |  | 6 |  | 11 | > 1 |  |  |
| CCCCCCC(C)(C)c1cc(OC)c2cc(Cc3ccccc3C(F)(F)F)c(=O)oc2c1 |  | > 1 |  | 26 |  | 3 | > 1 |  |  |
| CCCCC(C)(C)c1cc(OC)c2cc(Cc3ccccc3)c(=O)oc2c1 |  |  |  |  |  | 39 | > 1 | 0.486 | > 50 |
| CCCCC(C)(C)c1cc(O)c2cc(Cc3ccccc3C)c(=O)oc2c1 | 41 | > 1 |  | 30 |  |  | > 1 |  |  |
| CCCCC1(c2cc(O)c3cc(C)c(=O)oc3c2)CCCCC1 | > 50 | > 1 | 66 | 19 | 0.106 |  |  |  |  |
| CCCCC1(c2cc(OC)c3cc(Cc4ccncc4)c(=O)oc3c2)CCCC1 |  | > 1 |  | 28 |  | 9 | > 1 |  |  |
| CCCCC1(c2cc(O)c3cc(CC)c(=O)oc3c2)CCCCC1 | > 50 | > 1 | 65 | 39 | 0.0391 |  |  |  |  |
| CCCCC1(c2cc(OC)c3cc(Cc4cccnc4)c(=O)oc3c2)CCCC1 | 40 | > 1 |  | 29 |  |  | > 1 |  |  |
| CCCCC1(c2cc(OC)c3cc(-c4ccccc4C)c(=O)oc3c2)CCCC1 |  | > 1 |  |  |  |  | > 1 |  |  |
| CCCCC1(c2cc(OC)c3cc(CCC)c(=O)oc3c2)CCCCC1 |  | > 1 |  | 18 |  | -4 | > 1 |  |  |
| CCCCCc1cc(O)c2cc(Cc3ccccn3)c(=O)oc2c1 |  | > 1 |  |  |  |  | > 1 |  |  |
| CCCCC1(c2cc(OC)c3cc(-c4ccccc4OC)c(=O)oc3c2)CCCC1 |  | > 1 |  | -10 |  |  | > 1 |  |  |
| CCCCC1(c2cc(OC)c3cc(Cc4ccccn4)c(=O)oc3c2)CCCC1 |  | > 1 |  | 29 |  | 20 | > 1 |  |  |
| CCCCC1(c2cc(OC)c3cc(-c4ccc(C(F)(F)F)cc4)c(=O)oc3c2)CCCC1 |  | > 1 |  | 3 |  | -4 | > 1 |  |  |
| CCCCC1(c2cc(OC)c3cc(Cc4ccccn4)c(=O)oc3c2)CCCCC1 |  | > 1 |  |  |  | 12 | > 1 |  | 47 |
| CCCCC1(c2cc(OC)c3cc(CC)c(=O)oc3c2)CCCCC1 |  | > 1 |  | 6 |  | -1 | > 1 |  |  |
| CCCCC1(c2cc(O)c3cc(-c4ccccc4C)c(=O)oc3c2)CCCC1 | 43 | > 1 |  | 4 |  |  | > 1 |  |  |
| CCCCCCC(C)(C)c1cc(O)c2cc(Cc3ccccc3)c(=O)oc2c1 | > 50 |  |  |  |  |  |  |  | > 50 |
| CCCCCCC(C)(C)c1cc(O)c2cc(Cc3ccccc3C)c(=O)oc2c1 | > 50 | > 1 |  |  | 0.222 |  |  |  | 47 |
| CCCCCc1cc(O)c2cc(Cc3cccnc3)c(=O)oc2c1 |  | > 1 |  |  |  |  | > 1 |  |  |
| CCCCC(C)(C)c1cc(OC)c2cc(Cc3ccccc3OC)c(=O)oc2c1 | > 50 |  |  |  | 0.231 |  |  | 0.196 | > 50 |

| SMILES | inhibition (Cannabinoid receptor 2 [1]; filed as agonist) [%] | Ki (Cannabinoid receptor 1 [2]; read-out: pKi (converted)) [µM] | Emax (Cannabinoid receptor 2 [3]) [%] | inhibition (Cannabinoid receptor 1 [4]) [%] | Ki (Cannabinoid receptor 2 [5]; read-out: Ki) [µM] | inhibition (Cannabinoid receptor 2 [1]) [%] | Ki (Cannabinoid receptor 2 [5]; read-out: pKi (converted)) [µM] | Ki (Cannabinoid receptor 1 [2]; read-out: Ki) [µM] | inhibition (Cannabinoid receptor 1 [4]; filed as agonist) [%] |
| --- | --- | --- | --- | --- | --- | --- | --- | --- | --- |
| CCCCC1(c2cc(O)c3cc(Cc4ccccn4)c(=O)oc3c2)CCCC1 | 44 | > 1 |  | 34 |  |  | > 1 |  |  |
| CCCCC1(c2cc(OC)c3cc(-c4ccccc4)c(=O)oc3c2)CCCC1 |  | > 1 |  | 34 |  | -8 | > 1 |  |  |
| CCCCC1(c2cc(OC)c3cc(CC)c(=O)oc3c2)CCCC1 |  | > 1 |  | 33 |  | 0 | > 1 |  |  |
| CCCCc1cc2c(OC)cc(C3(CCCC)CCCC3)cc2oc1=O |  | > 1 |  | 15 |  | -1 | > 1 |  |  |
| CCCCC1(c2cc(OC)c3cc(C)c(=O)oc3c2)CCCC1 |  | > 1 |  | 16 |  | 1 | > 1 |  |  |
| CCCCC1(c2cc(O)c3cc(Cc4ccncc4)c(=O)oc3c2)CCCC1 |  | > 1 |  |  |  | 21 | > 1 |  |  |
| CCCCC(C)(C)c1cc(O)c2cc(Cc3ccccc3)c(=O)oc2c1 |  | > 1 |  | 12 |  | 24 | > 1 |  |  |
| CCCCC1(c2cc(O)c3cc(C)c(=O)oc3c2)CCCC1 | 49 | > 1 |  | -10 |  |  | 1 |  |  |
| CCCCCCC(C)(C)c1cc(OC)c2cc(Cc3ccccc3)c(=O)oc2c1 | > 50 |  |  |  |  |  |  |  | > 50 |
| CCCCC(C)(C)c1cc(O)c2cc(Cc3ccccc3O)c(=O)oc2c1 |  | > 1 |  | 24 |  | 37 | > 1 |  |  |
| CCCCCCC(C)(C)c1cc(OC)c2cc(Cc3ccccc3OC)c(=O)oc2c1 | > 50 |  |  |  |  |  |  |  | > 50 |
| CCCCC1(c2cc(O)c3cc(-c4ccc(C(F)(F)F)cc4)c(=O)oc3c2)CCCC1 |  | > 1 |  |  |  | -10 | > 1 |  |  |
| CCCCC(C)(C)c1cc(OC)c2cc(Cc3ccccc3C)c(=O)oc2c1 |  |  |  |  |  | 32 | > 1 | 0.217 | > 50 |
| CCCCC1(c2cc(O)c3cc(CCC)c(=O)oc3c2)CCCC1 | > 50 | > 1 | 91 |  | 0.0186 |  |  |  | 47 |
| CCCCCCC(C)(C)c1cc(O)c2cc(Cc3ccccc3O)c(=O)oc2c1 | > 50 |  |  |  |  |  |  |  | > 50 |
| CCCCCc1cc(OC)c2cc(Cc3ccncc3)c(=O)oc2c1 |  | > 1 |  | 0 |  | 11 | > 1 |  |  |
| CCCCCCC(C)(C)c1cc(O)c2cc(Cc3ccccc3C(F)(F)F)c(=O)oc2c1 | 42 | 1 |  |  |  |  | > 1 |  | 49 |
| CCCCC1(c2cc(O)c3cc(-c4ccccc4)c(=O)oc3c2)CCCC1 |  | > 1 |  |  |  |  | > 1 |  |  |
| CCCCCc1cc(O)c2cc(Cc3ccncc3)c(=O)oc2c1 |  | > 1 |  |  |  | -5 | > 1 |  |  |
| CCCCC1(c2cc(OC)c3cc(C)c(=O)oc3c2)CCCCC1 |  | > 1 |  | 9 |  |  | > 1 |  |  |
| CCCCC1(c2cc(OC)c3cc(Cc4ccncc4)c(=O)oc3c2)CCCCC1 |  | > 1 |  | 26 |  | 3 | > 1 |  |  |
| CCCCC1(c2cc(O)c3cc(Cc4ccncc4)c(=O)oc3c2)CCCCC1 | 46 | > 1 |  | 5 |  |  | > 1 |  |  |
| CCCCC1(c2cc(O)c3cc(-c4ccccc4O)c(=O)oc3c2)CCCC1 |  | > 1 |  |  |  | -2 | > 1 |  |  |
